Results published in the EternaBench riboswitch data.

Tested on: MS2 coat protein
Assay: apparent Kd, MS2 coat protein; higher = weaker binding; RNA-MaP array; FMN 200 µM where present
Method in brief: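 The titrant was SNAP-549-labelled MS2 coat protein, run from 0.7 or 1.5 nM in doubling steps to 3 µM. It was applied to designs transcribed by stalled E. coli RNA polymerase on Illumina sequencing-chip clusters, without ligand first and then with constant ligand, in 100 mM Tris-HCl pH 7.5, 80 mM KCl, 4 mM MgCl2, BSA, DTT, yeast tRNA and Tween-20. The apparent Kd is the median of filtered per-cluster binding-curve fits, with green signal normalised to red-channel RNA signal and control-cluster median Fmax.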

[1] = designed as: OFF switch for flavin mononucleotide, no ligand
[2] = ligand present: flavin mononucleotide, designed as: OFF switch for flavin mononucleotide
[3] = designed as: ON switch for flavin mononucleotide, no ligand
[4] = ligand present: flavin mononucleotide, designed as: ON switch for flavin mononucleotide

Row | Sequence | apparent Kd [1] [nM] | apparent Kd [2] [nM] | apparent Kd [3] [nM] | apparent Kd [4] [nM]
1 | AAGAGUGCAGGAUAUACUUGGUAGGGUAAGAUGAGUGAGUGACAUGAGGAUCACCCAUGUAGAAGGGCAGAGAG | 121 | 132 | – | –
2 | AAGAAGUCAGGAUAUGCAUGGCGGGACUUGCGUCGUGGCGUGCAGAAGGGACAUGAGGAUCACCCAUGUAAAGA | 49.4 | 41.7 | – | –
3 | UGUGUGAGACAGGAUAUGCCGGAUAUAGUACUGGUAGAAGGGUCUACAUGAGGAUCACCCAUGUGGCCGGCCGG | 16.8 | 25 | – | –
4 | UUGCUACAUGAGGAUCACCCAUGUCAGGAUAUUGUGUAUACCGUGGAAGCUGUGUCGAUAAGAAGGGACUGUCU | 26.6 | 30.5 | – | –
5 | GGUUGUAAUGUCAGCGAGUGUUAGAGAAGGUACAUGAGGAUCACCCAUGUACGUGAUCUUGCGAGUAAGGAUAUCUGUUAUUCA | 5.2 | 5.5 | – | –
6 | CGGAUGUGAGGAUAUACAUGAGGAUCACCCAUGUGUGCCAGCUAGAUGACUGGCACUUGUAGAAGGCACGUCUG | 11.3 | 21.7 | – | –
7 | CAACCGUUGCAGAAGGUUAAAUAAUUUCUCAUCUUGUUUACAUGAGGAUCACCCAUGUAUUUGUUGAAGGAUAUGCAAGUGUUG | 8.58 | 8.21 | – | –
8 | CUAAUGUAGACAGGAUAUCCUGGACAUGAGGAUCACCCAUGUGCAUAAAAUGGAGAAGGGUCACGGAGGCCCUGUGGGCAGGGU | – | – | 46.3 | 9.9
9 | CAGCUGAAAGUCAGGAUAUCUAGAGCCUCGGCUCUAGAGAAGGGACAUGAGGAUCACCCAUGUCACUCCAGCUG | 18.4 | 20 | – | –
10 | AUUUUACAUGAGGAUCACCCAUGUUUUGGUGGAUCAGGAUAUAAAUUGAAUGAGUUUUAGUUAGAAGGGAUAUUUA | – | – | 67.2 | 99
11 | CUCGUUAUGUUAGGAUAUGAUGCAUCCCGAUAAUCAGAAGGAACAUGAGGAUCACCCAUGUGACAUUUGGUGAAUACAAGCCAG | 6.79 | 7.96 | – | –
12 | AUAAUUUUAUUUUUCCCAAGAAUCAGAAGGCAUUACAUGAGGAUCACCCAUGUUUUGGAUAGUAAUGAGGAUAUGAUAUGGUUA | 10.2 | 23.5 | – | –
13 | GGAGUACAUGAGGAUCACCCAUGUUGGAACGAAGUAGGAUAUGUACAAUAUUAAAUAAAAACAGAAGGACUAAUAA | – | – | 62.4 | 39
14 | CCCGCGAUGUCAGGAUAUAGUCGGAGGUUCAGACUAGAAGGGACAUGAGGAUCACCCAUGUGCGUGAAAAUUUAAAACCUAGGU | 51.5 | 191 | – | –
15 | UGAUCAAAUGUCAGGAUAUGCUGUUGGAAACAACAGCAGAAGGGACAUGAGGAUCACCCAUGUCUUGUCGAUUU | 21.4 | 112 | – | –
16 | AAAUUUAACGAAGGAUAUACUAACAUGAGGAUCACCCAUGUGUGCUUCGUGUUGCUGAAAUUCGGGUAGAAGGUCGUAUACAUA | 54.8 | 145 | – | –
17 | GCAUGCAAGUAGAAGGUCGGAUAUUUUGAUACCGAAGGAUAUGCAGAAUCAUAUCCACAUGAUAACAUGAGGAUCACCCAUGUA | 15.3 | 12.7 | – | –
18 | AAGUCUGGAUGAGGAUAUCAGCUGUAACUGGCGUCGACAUGAGGAUCACCCAUGUUGCUAUAGGGUGAGAAGGCAUUUGGGCAA | – | – | 43.1 | 28.8
19 | GGACGUCACAUGAACAUGAGGAUCACCCAUGUAACUAGACAUGAGGAUAUGGAUCCUAAUUGGAUCCAGAAGGCAUGGACGUCC | – | – | 199 | 32.1
20 | GAGUGGAAGGCCGCUACAUGAGGAUCACCCAUGUGCUAAGCACAGGAUAUCGCGCUAGCCCGGCGCGAGAAGGGUGACGGCCUG | – | – | 674 | 339
21 | GGAGCCGGCACCGAGGAUAUUCAUAUUAAAACAUGAGGAUCACCCAUGUAGGCCAGAAGGCUUUGGGAGAAGGCGGAUCGGCUCG | – | – | 604 | 38.7

Row | Sequence | apparent Kd [1] [nM] | apparent Kd [2] [nM] | apparent Kd [3] [nM] | apparent Kd [4] [nM]
22 | UGUCCAUAGCAGAAGGACAUGAAUAAAUAUGAAAACAUGAGGAUCACCCAUGUAGGAUAUGCUAUGGACUAAGAGCGAAAGCUC | 7.68 | 49.3 | – | –
23 | GGUGCGUAUGUGAGGAUAUGCUGGUCCUUGGAUCAGCAGAAGGCACAUGAGGAUCACCCAUGUGGUGUCGUUCC | 397 | 29.3 | – | –
24 | GAGGCCAAAACAUGAGGAUCACCCAUGUGAGUGGUCCGAAUAUAGGAUAUCCACACGAGAAGUGUGGAGAAGGAUAAUGGCGUC | 321 | 547 | – | –
25 | AAGAAGUCAGGAUAUGCAUGGCGGGACUUGCGUCGUGGCGUGCAGAAGGGACAUGAGGAUCACCCAUGUGGAGU | 155 | 241 | – | –
26 | ACAAGAUCAGGAUAUACAUGAGGAUCACCCAUGUAUAUCAAAAAAGGGCUUUCUACAUGUAGAAGGGAUCUUGU | 13.9 | 11.8 | – | –
27 | AAAAAACAUGAGGAUCACCCAUGUCAGGAUAUCCUAAAAAAAAAAAAAAAAAAAAAAAGGAGAAGGGACAUAAA | 119 | 309 | – | –
28 | CACCGUUAAGUAGGAUAUCGUACAUGAGGAUCACCCAUGUAAUAAAUGAGAAUUUCGGAUGUAUGCGAGAAGGACUAAAUCGGC | 49.3 | 43 | – | –
29 | GUCAGCUCGUGAGGAUAUACAACACUGCUUCGGCAGUGUAUUAAGAUCACAUGAGGAUCACCCAUGUAGAAGGCACGAUCUGAU | 13.6 | 220 | – | –
30 | AAAUUUAACGAAGGAUAUGGUUACAUGAGGAUCACCCAUGUGUGCCUUGUGAUUUUGUUUAAGUUCCAGAAGGUCGUAUACAUA | 26.4 | 168 | – | –
31 | AAAAAAAAAACUCAGGAUAUAGAUCGUUGAACAUGAGGAUCACCCAUGUAGUGAAAAGCGAAAAACUAGAAGGGAGGAAAAAAAAA | – | – | 28.9 | 19.8
32 | UAUUUGCAAGGAUAUGAUUUAAGUAACAUGAGGAUCACCCAUGUUUUUCCGUUGUUAUGUUCAGAAGGUGCGUGAU | 58.6 | 74.9 | – | –
33 | GAACAGGGAGGAUAUACAGAUCCUCGUGCCUGCGGACCAAGACAUGAGGAUCACCCAUGUAGAAGGCCCGAAAA | 15.3 | 10.5 | – | –
34 | GCCCGGGCAGGAUAUGCCCGGGCGCACAUGAGGAUCACCCAUGUGGCCCUGUGCCGUCCGGCAGAAGGGCCCGGGC | 90.1 | 87.4 | – | –
35 | AAAUUUAACGAAGGAUAUGCUGACAUGAGGAUCACCCAUGUGUGCCUUGUGUUACUGACUCGGAAGCAGAAGGUCGUAUACAUA | 400 | 552 | – | –
36 | GUCGGAUGUAUAGGAUAUCGACUGGAUAACAGUCGAGAAGGAUACAUGAGGAUCACCCAUGUAAUAAUAAUAAUAAUAACCGAC | 12.8 | 24.6 | – | –
37 | GCAUCCCAUGUCAGGAUAUGCUGUACCUUGGUACAGCAGAAGGGACAUGAGGAUCACCCAUGUGCCUAGGAUGC | 51.2 | 438 | – | –
38 | UUACUAUUACAGAAGGUUAAAUAAUAUAUAAAUGAAGGAUAUGUGACAUGAGGAUCACCCAUGUUUCACCCACAUGAGGAUCAC | 12.1 | 13.3 | – | –
39 | GAGCGGGAAACAUGAGGAUCACCCAUGUAAUAAGUCCUCAAGUAGGAUAUGCACACGAGAAGUGUGCAGAAGGGCUACCCGGUC | 20.9 | 28.8 | – | –
40 | UGAGGACAUGAGGAUCACCCAUGUAAGGAUAUGCGGAGAGUUUGGAGAGGUUGAGGAGGCAGAAGGUACAGGAU | 89.5 | 58.5 | – | –
41 | ACACCACAUGAGGAUCACCCAUGUAAAGCGUAGCAAGGAUAUGGGCACGGAUAAUUCCGAUCAGAAGGUGUAACGU | – | – | 51.2 | 118
42 | AUCCGGCGUGUAGGAUAUGGAUCCGAUUAGGAUCCAGAAGGACAUGAGGAUCACCCAUGUACAUGUAAACAGUCAUCACCGGAU | 6.59 | 14 | – | –
